Laboratory results published in ChEMBL document CHEMBL4706775, “Discovery of Arylsulfonamide Na1.7 Inhibitors: IVIVC, MPO Methods, and Optimization of Selectivity Profile” (ACS Med Chem Lett, 2021).

Key:
[1] = molecular target: Sodium channel protein type 8 subunit alpha (Homo sapiens, UniProt Q9UQD0); assay: Inhibition of human Nav1.6 alpha expressed in HEK293 cells incubated for 5 mins with 6 consecutive train pulses to -10 mV at 0.1 Hz and holding potential of -65 mV by Qube-automated patch clamp assay; format: ADME, cell-based
[2] = molecular target: Sodium channel protein type 9 subunit alpha (Homo sapiens, UniProt Q15858); assay: Inhibition of human Nav1.7 alpha expressed in HEK293 cells incubated for 5 mins with 6 consecutive train pulses to -10 mV at 0.1 Hz and holding potential of -65 mV by Qube-automated patch clamp assay; format: cell-based
[3] = Clearance in rat; format: ADME; conditions: in vivo
[4] = Half life in dog; format: ADME, Canis lupus familiaris; conditions: in vivo
[5] = Volume of distribution at steady state in rhesus monkey; format: ADME, Macaca mulatta; conditions: in vivo, read-out: Vdss
[6] = Intrinsic Clearance in dog; format: ADME, Canis lupus familiaris
[7] = molecular target: T1, Nuclear receptor subfamily 1 group I member 2 (Homo sapiens, UniProt O75469); assay: Activation of PXR (unknown origin); format: ADME
T1 sequence (O75469 whole entry): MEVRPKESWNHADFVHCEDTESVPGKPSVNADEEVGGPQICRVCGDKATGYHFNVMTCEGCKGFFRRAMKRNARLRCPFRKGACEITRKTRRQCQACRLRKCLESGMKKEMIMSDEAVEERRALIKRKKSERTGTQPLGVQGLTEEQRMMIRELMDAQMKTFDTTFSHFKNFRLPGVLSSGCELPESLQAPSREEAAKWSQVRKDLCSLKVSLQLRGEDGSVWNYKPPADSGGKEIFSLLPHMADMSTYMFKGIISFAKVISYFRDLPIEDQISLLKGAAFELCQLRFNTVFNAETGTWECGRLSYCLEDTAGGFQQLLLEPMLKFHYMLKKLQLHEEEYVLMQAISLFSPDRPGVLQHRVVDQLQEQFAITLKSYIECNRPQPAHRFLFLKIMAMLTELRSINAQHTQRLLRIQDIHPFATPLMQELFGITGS

[8] = Drug concentration in plasma of formalin-induced C57BL/6 mouse model of formalin-induced pain at 300 mg/kg, po pretreated with compound for 15 mins followed by formalin challenge and measured after […]; format: ADME, organism-based
[9] = Drug concentration in plasma of formalin-induced C57BL/6 mouse model of formalin-induced pain at 30 mg/kg, po pretreated with compound for 15 mins followed by formalin challenge and measured after […]; format: ADME, organism-based
[10] = Intrinsic clearance in rat at 0.05 mg/kg, iv administered as cassette dose or 2 mg/kg, iv administered as single dose; conditions: in vivo
[11] = Drug concentration in mouse plasma at 100 mg/kg, po measured after 1.25 hrs; format: ADME, organism-based
[12] = Kinetic solubility of compound at pH 2 by HPLC analysis; format: physicochemical; conditions: buffer, read-out: Kinetic_solubility
[13] = Protein binding in mouse plasma; format: ADME, cell-free; conditions: read-out: PPB (converted)
[14] = Kinetic solubility of compound at pH 7 by HPLC analysis; format: physicochemical; conditions: buffer, read-out: Kinetic_solubility
[15] = Intrinsic Clearance in rhesus monkey; format: ADME, Macaca mulatta
[16] = Dissociation constant, pKa of the sulfonamide compound; format: physicochemical
[17] = Drug concentration in plasma of formalin-induced C57BL/6 mouse model of formalin-induced pain at 100 mg/kg, po pretreated with compound for 15 mins followed by formalin challenge and measured after […]; format: ADME, organism-based
P-glycoprotein [18] = assay: Substrate activity at human p-glycoprotein assessed as efflux ratio of permeability across basal to apical membrane over apical to basal membrane; format: ADME; conditions: not told
Cytochrome P450 2D6 = Cytochrome P450 2D6 (Homo sapiens, UniProt P10635); assay: Inhibition of […] (unknown origin); format: ADME
[19] = Clearance in rhesus monkey; format: ADME, Macaca mulatta; conditions: in vivo
[20] = Drug concentration in mouse CSF at 100 mg/kg, po measured after 1.25 hrs; format: ADME, organism-based, Cerebrospinal fluid; conditions: read-out: Ct
[21] = Protein binding in human plasma; format: ADME, cell-free; conditions: read-out: PPB (converted)
[22] = Unbound plasma concentration in rhesus monkey at 19.2 mg/kg; format: ADME, organism-based, Macaca mulatta; conditions: in vivo
In short: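 Anesthetized rhesus monkeys, n = 4, imaged by olfactory-bulb fMRI over 2 h; IV infusion in 30% Captisol (~8 mL/animal) started at 1 h and continued for 1 h; unbound plasma concentration determined alongside olfactory inhibition.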

Cytochrome P450 2C9 = Cytochrome P450 2C9 (Homo sapiens, UniProt P11712); assay: Inhibition of CYP2C9 (unknown origin); format: ADME
[23] = Volume of distribution at steady state in rat; format: ADME; conditions: in vivo, read-out: Vdss
[24] = Half life in rhesus monkey; format: ADME, Macaca mulatta; conditions: in vivo
Mus musculus [25] = organism: Mus musculus; assay: Analgesic activity in mouse models of formalin-induced nociception assessed as reduction in paw pain; format: functional
[26] = Clearance in dog; format: ADME, Canis lupus familiaris; conditions: in vivo
[27] = Oral bioavailability in rhesus monkey; format: ADME, organism-based, Macaca mulatta; conditions: in vivo
[28] = Dissociation constant, pKa of the amine compound; format: physicochemical
[29] = Drug concentration in mouse brain at 100 mg/kg, po measured after 1.25 hrs; format: ADME, organism-based; conditions: read-out: Ct
[30] = Protein binding in rhesus monkey plasma; format: ADME, cell-free, Macaca mulatta; conditions: read-out: PPB (converted)
[31] = Apparent permeability in MDCK cells by Monolayer assay; format: ADME, cell-based, Canis lupus familiaris; conditions: dog
[32] = Selectivity ratio of IC50 for human Nav 1.5 expressed in HEK293 cells to IC50 for human Nav 1.7 alpha expressed in HEK293 cells
Nav1.5 = Nav1.5 (Homo sapiens, UniProt Q14524); assay: Inhibition of human Nav1.5 alpha expressed in HEK293 cells expressed in HEK293 cells incubated for 5 mins with 6 consecutive train pulses to -10 mV at 0.1 Hz and holding potential of -65 mV by Qube-automated patch clamp assay; format: ADME, cell-based; conditions: HEK293 cells expressing human Nav1.5 alpha
[33] = Selectivity ratio of IC50 for human Nav 1.6 alpha expressed in HEK293 cells to IC50 for human Nav 1.7 alpha expressed in HEK293 cells
[34] = Oral bioavailability in rat; format: ADME, organism-based; conditions: in vivo
P-glycoprotein [35] = assay: Substrate activity at rat p-glycoprotein assessed as efflux ratio of permeability across basal to apical membrane over apical to basal membrane; format: ADME; conditions: not told
[36] = Oral bioavailability in dog; format: ADME, organism-based, Canis lupus familiaris; conditions: in vivo
Mus musculus [37] = assay: Analgesic activity against formalin-induced nociception in po dosed C57BL/6J mouse pretreated with compound for 15 mins followed by formalin challenge and measured after […]; format: functional, organism-based
PXR = molecular target: T2, PXR (Homo sapiens, UniProt O75469); assay: Activation of PXR (unknown origin) relative to control; format: ADME
T2 sequence (O75469 whole entry): T1 sequence (O75469 whole entry)

[38] = Inhibition of rhesus monkey Nav1.7 alpha expressed in HEK293 cells; format: cell-based, Macaca mulatta
[39] = Half life in rat; format: ADME; conditions: in vivo
Mus musculus [40] = assay: Reversal of formalin-induced nociception in po dosed C57BL/6 mouse pretreated with compound for 15 mins followed by formalin challenge and measured after 20 to 35 mins; format: functional; conditions: time min <=75
In short: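 C57BL/6 mice given compound orally at three dose levels or vehicle (10% Tween 80, 5 mL/kg) 15 min before formalin injection; nociceptive behaviors scored in phase 1 and phase 2; N = 8/group; within-subject ANOVA and 1-sample t test versus vehicle.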

[41] = Distribution coefficient, log D of the compound by MSD HPLC analysis; format: physicochemical; conditions: octanol/water
[42] = Volume of distribution at steady state in dog; format: ADME, Canis lupus familiaris; conditions: in vivo, read-out: Vdss
Cytochrome P450 3A4 = Cytochrome P450 3A4 (Homo sapiens, UniProt P08684); assay: Inhibition of CYP3A4 (unknown origin); format: ADME
Sequence of Cytochrome P450 3A4 (P08684 whole entry): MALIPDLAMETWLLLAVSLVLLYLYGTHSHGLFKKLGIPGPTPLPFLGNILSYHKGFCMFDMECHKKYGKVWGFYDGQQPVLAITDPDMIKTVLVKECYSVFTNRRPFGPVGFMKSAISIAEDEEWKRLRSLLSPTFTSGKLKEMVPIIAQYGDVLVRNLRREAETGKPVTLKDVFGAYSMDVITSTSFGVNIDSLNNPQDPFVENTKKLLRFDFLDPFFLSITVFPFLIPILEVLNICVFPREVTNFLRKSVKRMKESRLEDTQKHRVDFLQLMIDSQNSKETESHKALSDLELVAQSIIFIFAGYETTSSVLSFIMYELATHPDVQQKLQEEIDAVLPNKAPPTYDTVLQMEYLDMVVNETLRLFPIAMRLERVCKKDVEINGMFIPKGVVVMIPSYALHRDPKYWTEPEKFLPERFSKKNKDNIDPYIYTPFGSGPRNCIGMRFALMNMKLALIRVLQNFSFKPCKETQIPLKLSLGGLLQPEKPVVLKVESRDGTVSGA

Sequence of Sodium channel protein type 8 subunit alpha (Q9UQD0 whole entry): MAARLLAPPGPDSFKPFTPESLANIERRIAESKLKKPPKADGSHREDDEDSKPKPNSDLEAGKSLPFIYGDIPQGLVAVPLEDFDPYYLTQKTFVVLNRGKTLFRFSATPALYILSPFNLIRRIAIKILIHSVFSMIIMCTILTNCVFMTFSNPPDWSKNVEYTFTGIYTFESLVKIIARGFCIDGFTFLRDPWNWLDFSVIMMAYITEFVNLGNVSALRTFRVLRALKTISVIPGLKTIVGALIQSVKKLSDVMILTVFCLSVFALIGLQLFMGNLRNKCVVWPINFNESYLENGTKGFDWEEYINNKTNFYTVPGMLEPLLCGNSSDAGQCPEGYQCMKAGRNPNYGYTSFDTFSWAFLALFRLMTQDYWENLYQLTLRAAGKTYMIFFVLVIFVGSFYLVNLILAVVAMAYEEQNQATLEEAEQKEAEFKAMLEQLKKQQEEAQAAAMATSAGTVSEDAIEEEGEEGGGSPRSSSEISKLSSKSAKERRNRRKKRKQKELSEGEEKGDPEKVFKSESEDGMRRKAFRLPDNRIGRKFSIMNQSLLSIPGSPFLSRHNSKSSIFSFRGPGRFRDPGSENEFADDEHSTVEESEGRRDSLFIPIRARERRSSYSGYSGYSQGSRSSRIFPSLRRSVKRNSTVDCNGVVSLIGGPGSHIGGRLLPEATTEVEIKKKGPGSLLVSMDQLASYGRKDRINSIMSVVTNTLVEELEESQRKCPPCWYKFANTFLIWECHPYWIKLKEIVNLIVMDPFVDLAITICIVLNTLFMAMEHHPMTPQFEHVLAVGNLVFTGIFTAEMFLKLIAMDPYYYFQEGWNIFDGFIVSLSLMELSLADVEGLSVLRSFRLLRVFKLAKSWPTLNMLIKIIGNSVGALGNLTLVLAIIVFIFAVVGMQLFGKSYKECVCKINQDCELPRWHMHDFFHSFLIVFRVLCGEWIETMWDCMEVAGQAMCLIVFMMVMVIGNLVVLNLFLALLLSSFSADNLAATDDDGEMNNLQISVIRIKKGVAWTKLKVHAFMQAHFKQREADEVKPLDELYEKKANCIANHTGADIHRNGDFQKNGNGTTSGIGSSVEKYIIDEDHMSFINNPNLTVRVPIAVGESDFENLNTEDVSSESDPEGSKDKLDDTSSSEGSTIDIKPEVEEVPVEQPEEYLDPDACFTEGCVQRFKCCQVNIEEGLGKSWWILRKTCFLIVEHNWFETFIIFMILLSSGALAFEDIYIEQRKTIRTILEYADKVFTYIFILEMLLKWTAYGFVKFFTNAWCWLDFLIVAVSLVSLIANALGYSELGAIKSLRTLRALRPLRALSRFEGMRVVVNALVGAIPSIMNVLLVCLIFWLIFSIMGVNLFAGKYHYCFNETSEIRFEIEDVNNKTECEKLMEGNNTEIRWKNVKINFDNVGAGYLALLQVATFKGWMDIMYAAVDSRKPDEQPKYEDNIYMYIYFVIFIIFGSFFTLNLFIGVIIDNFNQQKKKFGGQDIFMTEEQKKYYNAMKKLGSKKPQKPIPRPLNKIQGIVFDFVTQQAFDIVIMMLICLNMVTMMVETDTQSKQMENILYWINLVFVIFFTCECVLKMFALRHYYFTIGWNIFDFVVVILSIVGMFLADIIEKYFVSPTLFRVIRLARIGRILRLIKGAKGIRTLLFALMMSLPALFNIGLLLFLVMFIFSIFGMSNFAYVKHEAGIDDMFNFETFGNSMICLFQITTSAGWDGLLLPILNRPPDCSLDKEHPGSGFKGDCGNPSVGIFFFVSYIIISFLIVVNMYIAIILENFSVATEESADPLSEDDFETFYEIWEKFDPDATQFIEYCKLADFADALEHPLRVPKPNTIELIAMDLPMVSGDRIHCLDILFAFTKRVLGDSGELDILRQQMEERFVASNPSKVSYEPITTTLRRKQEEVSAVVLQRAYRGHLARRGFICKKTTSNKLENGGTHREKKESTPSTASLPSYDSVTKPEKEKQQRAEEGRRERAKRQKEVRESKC
Sequence of Sodium channel protein type 9 subunit alpha (Q15858 whole entry): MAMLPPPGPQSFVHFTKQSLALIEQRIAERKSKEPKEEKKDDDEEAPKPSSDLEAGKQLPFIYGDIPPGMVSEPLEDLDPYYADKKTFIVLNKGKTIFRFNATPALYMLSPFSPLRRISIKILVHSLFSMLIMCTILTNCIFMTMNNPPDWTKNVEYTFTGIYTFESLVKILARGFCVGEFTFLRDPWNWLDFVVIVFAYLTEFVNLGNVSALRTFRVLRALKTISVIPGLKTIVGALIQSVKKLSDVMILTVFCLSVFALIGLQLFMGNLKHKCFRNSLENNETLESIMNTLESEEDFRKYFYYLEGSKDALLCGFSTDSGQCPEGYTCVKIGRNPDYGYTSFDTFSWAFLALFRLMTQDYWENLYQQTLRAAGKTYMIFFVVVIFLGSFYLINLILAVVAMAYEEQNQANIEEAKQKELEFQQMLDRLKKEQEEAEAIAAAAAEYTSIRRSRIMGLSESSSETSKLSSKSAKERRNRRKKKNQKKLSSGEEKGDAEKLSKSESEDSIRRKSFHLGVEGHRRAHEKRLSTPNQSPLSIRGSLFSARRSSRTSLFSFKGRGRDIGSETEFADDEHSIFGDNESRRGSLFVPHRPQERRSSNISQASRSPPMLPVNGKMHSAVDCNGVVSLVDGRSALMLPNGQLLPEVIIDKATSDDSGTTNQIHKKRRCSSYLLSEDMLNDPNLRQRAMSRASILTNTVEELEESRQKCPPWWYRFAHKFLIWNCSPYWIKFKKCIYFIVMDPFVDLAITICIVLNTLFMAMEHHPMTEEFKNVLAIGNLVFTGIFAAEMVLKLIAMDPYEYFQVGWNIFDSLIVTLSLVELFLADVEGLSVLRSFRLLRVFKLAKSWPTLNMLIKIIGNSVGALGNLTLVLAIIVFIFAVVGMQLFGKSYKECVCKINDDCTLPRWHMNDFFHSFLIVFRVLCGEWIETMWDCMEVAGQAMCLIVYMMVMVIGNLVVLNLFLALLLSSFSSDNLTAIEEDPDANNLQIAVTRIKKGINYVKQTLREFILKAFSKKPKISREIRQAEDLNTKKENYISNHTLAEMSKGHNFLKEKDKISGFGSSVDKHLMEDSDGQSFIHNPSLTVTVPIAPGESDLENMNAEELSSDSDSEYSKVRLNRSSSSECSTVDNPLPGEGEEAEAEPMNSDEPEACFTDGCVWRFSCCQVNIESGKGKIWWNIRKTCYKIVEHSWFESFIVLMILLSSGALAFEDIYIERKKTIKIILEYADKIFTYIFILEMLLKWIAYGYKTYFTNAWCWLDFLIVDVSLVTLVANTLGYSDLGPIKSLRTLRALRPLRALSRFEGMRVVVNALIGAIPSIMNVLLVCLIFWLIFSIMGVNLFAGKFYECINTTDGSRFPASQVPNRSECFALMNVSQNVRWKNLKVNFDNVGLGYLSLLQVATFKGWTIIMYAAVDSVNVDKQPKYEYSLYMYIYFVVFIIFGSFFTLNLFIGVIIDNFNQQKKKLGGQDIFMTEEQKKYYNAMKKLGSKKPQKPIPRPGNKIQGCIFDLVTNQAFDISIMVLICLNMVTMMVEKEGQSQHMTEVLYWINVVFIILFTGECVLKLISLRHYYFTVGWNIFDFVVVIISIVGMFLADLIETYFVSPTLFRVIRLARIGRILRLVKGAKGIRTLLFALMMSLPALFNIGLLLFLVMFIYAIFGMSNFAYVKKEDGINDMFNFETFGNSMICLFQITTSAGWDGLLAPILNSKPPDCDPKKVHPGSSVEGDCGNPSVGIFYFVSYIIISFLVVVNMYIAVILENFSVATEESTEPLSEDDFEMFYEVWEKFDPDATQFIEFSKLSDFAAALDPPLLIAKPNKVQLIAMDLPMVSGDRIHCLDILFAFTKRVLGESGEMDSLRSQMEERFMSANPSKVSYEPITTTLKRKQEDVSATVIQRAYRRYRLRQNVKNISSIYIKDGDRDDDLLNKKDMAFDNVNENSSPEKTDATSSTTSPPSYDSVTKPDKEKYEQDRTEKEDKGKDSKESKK
Sequence of Cytochrome P450 2C9 (P11712 whole entry): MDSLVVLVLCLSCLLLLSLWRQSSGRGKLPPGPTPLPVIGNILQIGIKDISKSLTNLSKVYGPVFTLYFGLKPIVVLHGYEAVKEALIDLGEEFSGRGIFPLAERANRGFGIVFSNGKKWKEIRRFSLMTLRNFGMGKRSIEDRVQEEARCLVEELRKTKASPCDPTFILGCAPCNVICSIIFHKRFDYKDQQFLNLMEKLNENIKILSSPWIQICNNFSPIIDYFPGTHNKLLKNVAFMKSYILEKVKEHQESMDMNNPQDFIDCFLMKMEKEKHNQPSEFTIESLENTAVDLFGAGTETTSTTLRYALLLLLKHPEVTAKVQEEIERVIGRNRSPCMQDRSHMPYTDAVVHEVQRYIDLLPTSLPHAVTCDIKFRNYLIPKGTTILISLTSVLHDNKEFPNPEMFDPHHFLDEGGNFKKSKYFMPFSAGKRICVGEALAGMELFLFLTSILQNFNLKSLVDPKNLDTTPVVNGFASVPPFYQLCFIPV

In the case of `CN[C@H](CNc1cc(F)c(S(=O)(=O)Nc2ncns2)cc1Cl)Cc1ccccc1`, the IC50 [1] is reported as > 34 µM and the IC50 [2] is reported as 1.09 µM.

In the case of `CN[C@H](CNc1cc(F)c(S(=O)(=O)Nc2ncc(F)s2)cc1Cl)CC(C)(C)C.Cl`, the clearance [3] is reported as 29 mL/min/kg, the half-life [4] is reported as 6 h and the Vd [5] is reported as 0.3 L/kg. For the same molecule, the CLint scaled [6] was 200 mL/min/kg, the EC50 [7] was 10 µM and the concentration at 1.75 h [8] was 8.86 µM. The concentration at 1.75 h [9] was 3.27 µM, the CL [10] was 1670 mL/min/kg and the IC50 [1] was 18.7 µM. The concentration at 1.25 h [11] was 4.9 µM, the solubility kinetic [12] was 170 µM and the fraction unbound [13] was 0.06. The solubility kinetic [14] was 148 µM, the CLint scaled [15] was 610 mL/min/kg and the pKa [16] was 5.4. It also gave a concentration at 1.75 h [17] of 6.64 µM, an efflux ratio (P-glycoprotein [18]) of 4.9 and an IC50 (Cytochrome P450 2D6) of 20 µM. It also gave a clearance [19] of 11 mL/min/kg, a concentration at 1.25 h [20] of 0.005 µM and a fraction unbound [21] of 0.02. The “Cp(f)” value [22] was 1.5 µM, the IC50 (Cytochrome P450 2C9) was 28 µM and the Vd [23] was 2.1 L/kg. The half-life [24] was 1.3 h, the IC90 (Mus musculus [25]) was 0.22 µM and the clearance [26] was 4.5 mL/min/kg. It also gave a bioavailability [27] of 2%, a pKa [28] of 9 and a concentration at 1.25 h [29] of 0.1 µM. The fraction unbound [30] was 0.02, the IC50 [2] was 0.3 µM and the Papp [31] was 8 ×10⁻⁶ cm/s. The “Ratio IC50” value [32] was >390, the IC90 at 5 min (Nav1.5) was 3.6 µM and the “Ratio IC50” value [33] was 60. For the same molecule, the bioavailability [34] was 100%, the efflux ratio (P-glycoprotein [35]) was > 14 and the bioavailability [36] was 25%. The IC50 (Mus musculus [37]; Mus musculus, C57BL/6J) was 4.08 µM, the IC90 (Mus musculus [37]; time 1.75 hrs) was 6.04 µM and the Emax (PXR) was 80%. The IC50 [38] was 0.31 µM, the half-life [39] was 2.5 h and the EC90 (Mus musculus [40]) was 0.36 µM. The logD [41] was 1.7, the Vd [42] was 0.8 L/kg and the IC50 (Cytochrome P450 3A4) was > 50 µM.

For `CN[C@H](CNc1cc(F)c(S(=O)(=O)Nc2nccs2)cc1Cl)Cc1ccccc1`, the CL [10] was 4820 mL/min/kg, the IC50 [1] was > 34 µM and the IC50 [2] was 0.24 µM. For the same molecule, the Papp [31] was 10 ×10⁻⁶ cm/s.

For `CN[C@H](CNc1cc(F)c(S(=O)(=O)Nc2ncc(F)s2)cc1Cl)CC12CC(C1)C2`, the CL [10] was 2300 mL/min/kg, the IC50 [1] was > 34 µM and the IC50 [2] was 0.12 µM. The Papp [31] was 10 ×10⁻⁶ cm/s.

For `CN(C)[C@H](CNc1cc(F)c(S(=O)(=O)Nc2nccs2)cc1Cl)Cc1ccccc1`, the IC50 [1] was > 34 µM and the IC50 [2] was 0.85 µM.

In the case of `CN[C@H](CNc1cc(F)c(S(=O)(=O)Nc2ncc(F)s2)cc1Cl)CC1CC1`, the CL [10] is reported as 380 mL/min/kg, the IC50 [1] is reported as > 34 µM and the IC50 [2] is reported as 5.54 µM. It also gave a Papp [31] of 3 ×10⁻⁶ cm/s.

In the case of `CN[C@H](CNc1cc(F)c(S(=O)(=O)Nc2ncc(F)s2)cc1Cl)CC1(C)CC1`, the CL [10] is reported as 830 mL/min/kg, the IC50 [1] is reported as > 34 µM and the IC50 [2] is reported as 0.72 µM. The Papp [31] was 7 ×10⁻⁶ cm/s.

In the case of `CN[C@H](CNc1cc(F)c(S(=O)(=O)Nc2ncc(F)s2)cc1Cl)CC1CCC1`, the CL [10] is reported as 8090 mL/min/kg, the IC50 [1] is reported as > 34 µM and the IC50 [2] is reported as 1.78 µM. For the same molecule, the Papp [31] was 5 ×10⁻⁶ cm/s.

With `CN[C@H](CNc1cc(F)c(S(=O)(=O)Nc2ncc(F)s2)cc1Cl)Cc1ccccc1` the CL [10] was 3020 mL/min/kg, the IC50 [1] was > 34 µM and the IC50 [2] was 0.4 µM. It also gave a Papp [31] of 8 ×10⁻⁶ cm/s.
